# According to ChEMBL document CHEMBL2424598, “Identification and optimization of pteridinone Toll-like receptor 7 (TLR7) agonists for the oral treatment of viral hepatitis” (J Med Chem, 2013):
# Active and inactive are the calls of the source. No cut-off for these calls is given here.
# Tests used:
# Cynomolgus monkey [1] = assay: Agonist activity at […] in cynomolgus monkey assessed as increase of serum IFNalpha level at 2 mg/kg, po after 1 to 24 hrs by ELISA; assay type: functional, Macaca fascicularis
# In short: (§1)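 Healthy male cynomolgus monkeys, n = 3 per group, dosed either by 30 min iv infusion or orally. Serum was sampled predose and at 1, 2, 4, 8, 12 and 24 h postdose. IFN-α was measured by species-specific ELISA (limit of detection 130 pg/mL) and reported as mean peak serum level ± SD.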
# Cynomolgus monkey [2] = assay: Agonist activity at […] in cynomolgus monkey assessed as increase of serum IFNalpha level at 1 mg/kg, po after 1 to 24 hrs by ELISA; assay type: functional, Macaca fascicularis; in short: as §1
# Cynomolgus monkey [3] = assay: Agonist activity at […] in cynomolgus monkey assessed as increase of serum IFNalpha level at 0.1 mg/kg, po after 1 to 24 hrs by ELISA; assay type: functional, Macaca fascicularis; in short: as §1
# Cynomolgus monkey [4] = assay: Agonist activity at […] in cynomolgus monkey assessed as increase of serum IFNalpha level at 0.1 mg/kg, iv after 1 to 24 hrs by ELISA; assay type: functional, Macaca fascicularis; in short: as §1
# [5] = Cmax in cynomolgus monkey at 2 mg/kg, po; assay type: ADME, organism-based, Macaca fascicularis; set-up: dose 2 mg/kg, route oral; settings: in vivo
# In short: (§2)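 Male cynomolgus monkeys, n = 3 per group, received a 30 min iv infusion or an oral dose. Compound was measured in serum (limit of quantitation 0.04 ng/mL), and Cmax is reported as the group mean.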
# [6] = Cmax in cynomolgus monkey at 0.1 mg/kg, iv; assay type: ADME, organism-based, Macaca fascicularis; set-up: dose 0.1 mg/kg, route intravenous; settings: in vivo; in short: as §2
# [7] = Oral bioavailability in cynomolgus monkey at 0.3 mg/kg; assay type: ADME, organism-based, Macaca fascicularis; settings: in vivo
# In short: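 Healthy male cynomolgus monkeys, n = 3, received a 30 min iv infusion at 0.1 mg/kg or an oral dose at 0.3 mg/kg. The oral formulation was water at pH 3.1 (HCl). Plasma PK parameters (CL, Vss, F) are reported as mean ± SD.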
# [8] = Half life in monkey liver microsomes; assay type: ADME, Macaca mulatta, Microsome; settings: rhesus monkey
# Toll-like receptor 8 = molecular target: T1, Toll-like receptor 8 (Homo sapiens, UniProt Q9NR97); assay: Agonist activity at human TLR8 expressed in HEK293 cells by reporter based assay; assay type: cell-based
# T1 sequence (Q9NR97 whole entry): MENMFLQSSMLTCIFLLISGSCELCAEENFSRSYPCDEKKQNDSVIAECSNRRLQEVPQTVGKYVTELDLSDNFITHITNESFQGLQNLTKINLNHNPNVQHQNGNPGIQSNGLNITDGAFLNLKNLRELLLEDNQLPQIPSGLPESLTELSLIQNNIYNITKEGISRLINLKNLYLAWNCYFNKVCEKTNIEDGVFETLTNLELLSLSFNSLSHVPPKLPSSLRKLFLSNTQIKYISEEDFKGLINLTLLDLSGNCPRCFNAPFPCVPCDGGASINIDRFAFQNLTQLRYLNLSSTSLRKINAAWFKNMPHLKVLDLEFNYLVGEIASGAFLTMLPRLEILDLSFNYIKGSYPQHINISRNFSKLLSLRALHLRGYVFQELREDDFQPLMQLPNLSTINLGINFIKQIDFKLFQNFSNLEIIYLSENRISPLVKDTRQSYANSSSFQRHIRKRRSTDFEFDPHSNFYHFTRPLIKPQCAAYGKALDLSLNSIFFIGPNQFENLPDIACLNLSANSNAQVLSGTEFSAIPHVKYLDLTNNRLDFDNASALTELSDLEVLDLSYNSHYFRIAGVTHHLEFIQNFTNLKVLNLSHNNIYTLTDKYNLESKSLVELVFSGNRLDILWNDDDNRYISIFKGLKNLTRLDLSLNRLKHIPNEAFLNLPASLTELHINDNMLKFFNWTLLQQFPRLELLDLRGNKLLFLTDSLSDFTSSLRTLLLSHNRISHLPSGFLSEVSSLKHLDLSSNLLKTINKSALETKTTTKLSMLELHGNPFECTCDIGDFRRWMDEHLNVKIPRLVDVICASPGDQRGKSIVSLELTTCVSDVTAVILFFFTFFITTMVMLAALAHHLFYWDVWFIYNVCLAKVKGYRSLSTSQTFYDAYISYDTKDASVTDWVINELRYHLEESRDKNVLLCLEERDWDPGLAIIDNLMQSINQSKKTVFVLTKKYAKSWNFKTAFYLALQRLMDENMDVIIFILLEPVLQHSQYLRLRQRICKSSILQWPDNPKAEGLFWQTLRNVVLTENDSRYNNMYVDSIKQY
# In short: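 HEK293 reporter cell lines, each expressing a single human TLR, with compound titrated up to 100 μM. EC50 taken for TLR7 and TLR8 activation.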
# [9] = molecular target: T2, Toll-like receptor 8 (Homo sapiens) (UniProt Q9NR97); assay: Agonist activity at TLR8-mediated TNFalpha production in human PBMC assessed as minimum concentration of compound necessary to generate >3 fold of cytokine levels relative to control
# T2 sequence (whole entry): T1 sequence (Q9NR97 whole entry)
# In short: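 Cryopreserved human PBMCs from leukapheresis of one healthy donor, chosen as a consistent responder to TLR7 stimulation; 24 h incubation with compound over an eight-point concentration range. TNF-α read from dose-response curves. MEC is the lowest concentration giving cytokine levels at least 3-fold above untreated control cultures.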
# Cynomolgus monkey [10] = assay: Agonist activity at […] in cynomolgus monkey assessed as increase of serum TNFalpha level at 0.3 to 1 mg/kg after 1 to 24 hrs by ELISA; settings: Macaca fascicularis
compound,measurement,setting,value
CCCCOc1nc(N)c2c(n1)N(Cc1cccc(CN3CCCC3)c1)CC(=O)N2 [VESATOLIMOD],Activity,Cynomolgus monkey [1],119000 pg/mL
same,Activity,Cynomolgus monkey [2],22367 pg/mL
same,Activity,Cynomolgus monkey [3],140 pg/mL
same,Activity,Cynomolgus monkey [4],1840 pg/mL
same,Cmax,[5],66.4 ng/mL
same,Cmax,[6],128 ng/mL
same,bioavailability,[7],1.1%
same,half-life,[8],5.9 min
same,EC50,Toll-like receptor 8,9 µM
same,MEC,[9],3.65 µM
same,Activity,Cynomolgus monkey [10],inactive
